Values after ≈ are worked out from the molar mass of the structure shown. Active and inactive are the calls of the source. The calls are words filed in the database; no cut-off is given here.
Assays:
HepG2 [1] = test: Cytotoxicity against human HepG2 cells assessed as reduction in cell viability after 24 hrs in presence of 10% FBS by MTT assay; format: cell-based; settings: HepG2, 24 h
Summary of the method: (§1)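 HepG2 cells in EMEM with either 10% FBS or 0.5% FBS plus 10% Cell-Ess serum replacement. Seeded at 25,000 cells/well and incubated overnight at 37 °C, 5% CO2. Treated 24 h at 100–3 μg/mL, with matched DMSO controls. MTT added for 2 h, formazan extracted in DMSO, absorbance read at 570 nm. Run in duplicate; IC50 taken from the viability plot against the DMSO control.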

Staphylococcus aureus [2] = test: Antibacterial activity against Staphylococcus aureus RN4220 over-expressing FabI by microbroth dilution method; format: functional
Summary of the method: (§2)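 Broth microdilution MIC; reported value is mean of at least two runs, within two-fold experimental uncertainty.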

HepG2 [3] = test: Cytotoxicity against human HepG2 cells assessed as reduction in cell viability after 24 hrs in presence of 0.5% FBS by MTT assay; format: cell-based; settings: HepG2, 24 h; summary of the method: as §1
[4] = tested on: Acinetobacter baumannii ATCC 19606 = CIP 70.34 = JCM 6841; test: Binding affinity to Acinetobacter baumannii 2208 ATCC 19606 FabI by SPR assay
[5] = Inhibition of Acinetobacter baumannii 2208 ATCC 19606 FabI using crotonyl-CoA as substrate in presence of NADPH/NADH after 10 mins by fluorescence assay; design: species or system Acinetobacter baumannii ATCC 19606 = CIP 70.34 = JCM 6841
Summary of the method: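 AbFabI, 200 nM, in 50 mM MES/100 mM NaCl with 200 μM NADH, 0.1 mg/mL BSA and 0.01% triton. Reaction started with 300 μM crotonyl-CoA. NADH fluorescence read at 340/460 nm. Compounds tested at 0.4 nM–200 μM. Initial 10-min slopes were compared with a DMSO no-compound control. At least two independent experiments, each in duplicate; two-fold uncertainty.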

Acinetobacter baumannii [6] = test: Synergistic antibacterial activity against Acinetobacter baumannii 2208 ATCC 19606 in presence of colistin by checkerboard method; format: functional; settings: ATCC 19606 = CIP 70.34 = JCM 6841 2208
Staphylococcus aureus [7] = test: Selectivity ratio of MIC for Staphylococcus aureus RN4220 over-expressing FabI to MIC for Staphylococcus aureus RN4220; format: functional
Escherichia coli [8] = test: Antibacterial activity against Escherichia coli BW25113 harboring TolC deletion mutant by microbroth dilution method; format: functional; summary of the method: as §2
Acinetobacter baumannii [9] = test: Synergistic antibacterial activity against MDR Acinetobacter baumannii ATCC BAA-1605 assessed as fold reduction in colistin MIC by checkerboard method; format: functional
Acinetobacter baumannii [10] = test: Antibacterial activity against Acinetobacter baumannii 2208 ATCC 19606 by microbroth dilution method; format: functional; settings: ATCC 19606 = CIP 70.34 = JCM 6841 2208
Summary of the method: (§3)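 Microbroth dilution MIC; each value is the mean of at least two runs, within two-fold experimental uncertainty.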

[11] = molecular target: T1, Enoyl-[acyl-carrier-protein] reductase [NADPH] FabI (Staphylococcus aureus, UniProt Q6GI75); test: Competitive inhibition of Staphylococcus aureus subsp. aureus Rosenbach ATCC 43300 FabI using crotonyl-CoA as substrate in presence of NADPH/NADH after 10 mins by fluorescence assay
T1 sequence (Q6GI75 whole entry): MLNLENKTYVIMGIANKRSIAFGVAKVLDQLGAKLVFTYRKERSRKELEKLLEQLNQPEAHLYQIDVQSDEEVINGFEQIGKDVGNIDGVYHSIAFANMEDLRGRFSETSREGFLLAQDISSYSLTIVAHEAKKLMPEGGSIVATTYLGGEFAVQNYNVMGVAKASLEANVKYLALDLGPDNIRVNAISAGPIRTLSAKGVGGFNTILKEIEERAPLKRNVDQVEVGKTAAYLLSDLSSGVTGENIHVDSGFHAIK

[12] = molecular target: T2, Enoyl-[acyl-carrier-protein] reductase [NADPH] FabI (Staphylococcus aureus) (UniProt Q6GI75); test: Binding affinity to Staphylococcus aureus subsp. aureus Rosenbach ATCC 43300 FabI by SPR assay
T2 sequence (whole entry): T1 sequence (Q6GI75 whole entry)

Acinetobacter baumannii [13] = test: Synergistic antibacterial activity against MDR Acinetobacter baumannii ATCC BAA-1605 assessed as fractional inhibitory concentration in presence of colistin by checkerboard method; format: functional
Staphylococcus aureus [14] = test: Antibacterial activity against methicillin-resistant Staphylococcus aureus subsp. aureus Rosenbach ATCC 43300 by microbroth dilution method; format: functional; summary of the method: as §2
Staphylococcus aureus [15] = test: Antibacterial activity against Staphylococcus aureus Newman by microbroth dilution method; format: functional; summary of the method: as §3
Acinetobacter baumannii [16] = test: Synergistic antibacterial activity against MDR Acinetobacter baumannii ATCC BAA-1605 in presence of colistin by checkerboard method; format: functional
Summary of the method: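 Checkerboard broth dilution in tryptic soy broth. Colistin 4 to 0.03 μg/mL against analog 100 to 0.19 μg/mL, crossed. Clear wells scored. ΣFIC = C/MIC(compound) + C/MIC(partner); <0.5 synergy, 0.5–2 indifference, >2 antagonism.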

Acinetobacter baumannii [17] = test: Synergistic antibacterial activity against MDR Acinetobacter baumannii ATCC BAA-1605 assessed as colistin MIC by checkerboard method; format: functional
Acinetobacter baumannii [18] = test: Synergistic antibacterial activity against Acinetobacter baumannii 2208 ATCC 19606 assessed as colistin MIC by checkerboard method; format: functional; settings: ATCC 19606 = CIP 70.34 = JCM 6841 2208
[19] = Competitive inhibition of Acinetobacter baumannii 2208 ATCC 19606 FabI using crotonyl-CoA as substrate in presence of NADPH/NADH after 10 mins by fluorescence assay; design: species or system Acinetobacter baumannii ATCC 19606 = CIP 70.34 = JCM 6841
Acinetobacter baumannii [20] = test: Synergistic antibacterial activity against Acinetobacter baumannii 2208 ATCC 19606 assessed as fractional inhibitory concentration in presence of colistin by checkerboard method; format: functional, ATCC 19606 = CIP 70.34 = JCM 6841 2208
Escherichia coli [21] = test: Antibacterial activity against Escherichia coli BW25113 mutant by microbroth dilution method; format: functional; summary of the method: as §2
[22] = Selectivity index, ratio for IC50 for human HepG2 cells to MIC for methicillin-resistant Staphylococcus aureus subsp. aureus Rosenbach ATCC 43300; format: toxicity
[23] = Selectivity index, ratio for IC50 for human HepG2 cells to MIC for Staphylococcus aureus RN4220; format: toxicity; settings: read-out: Selectivity Index
Acinetobacter baumannii [24] = test: Synergistic antibacterial activity against Acinetobacter baumannii 2208 ATCC 19606 in presence of polymixin B by checkerboard method; format: functional; settings: ATCC 19606 = CIP 70.34 = JCM 6841 2208
Acinetobacter baumannii [25] = test: Synergistic antibacterial activity against Acinetobacter baumannii 2208 ATCC 19606 assessed as polymixin B MIC by checkerboard method; format: functional; settings: ATCC 19606 = CIP 70.34 = JCM 6841 2208
Acinetobacter baumannii [26] = test: Synergistic antibacterial activity against Acinetobacter baumannii 2208 ATCC 19606 assessed as fractional inhibitory concentration in presence of polymixin B by checkerboard method; format: functional, ATCC 19606 = CIP 70.34 = JCM 6841 2208
[27] = Selectivity index, ratio for IC50 for human HepG2 cells to MIC for Staphylococcus aureus RN4220 over-expressing FabI; format: toxicity
[28] = molecular target: T1, Enoyl-[acyl-carrier-protein] reductase [NADPH] FabI; test: Inhibition of Staphylococcus aureus subsp. aureus Rosenbach ATCC 43300 FabI using crotonyl-CoA as substrate in presence of NADPH/NADH after 10 mins by fluorescence assay
Summary of the method: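 SaFabI enzyme, 300 nM, in 50 mM MES/100 mM NaCl with 200 μM NADPH, 0.1 mg/mL BSA, 0.01% triton; started with 400 μM crotonyl-CoA. NADPH fluorescence at 340/460 nm. Compounds 0.4 nM–200 μM. Slopes over first 10 min compared with DMSO control for % inhibition. At least two independent experiments, each in duplicate. Two-fold experimental uncertainty.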

Staphylococcus aureus [29] = test: Antibacterial activity against Staphylococcus aureus RN4220 by microbroth dilution method; format: functional; summary of the method: as §2
[30] = Protein binding in human serum; format: ADME, cell-free; settings: read-out: PB (converted)
[31] = Protein binding in mouse serum; format: ADME, cell-free; settings: read-out: PB (converted)
[32] = Protein binding in rat serum; format: ADME, cell-free; settings: read-out: PB (converted)
[33] = Protein binding in dog serum; format: ADME, cell-free, Canis lupus familiaris; settings: read-out: PB (converted)

Row | Structure (SMILES) | IC50 (HepG2 [1]) [µg/mL] | MIC (Staphylococcus aureus [2]) [µg/mL] | IC50 (HepG2 [3]) [µg/mL] | Activity [4] | IC50 [5] [µM] | MIC (Acinetobacter baumannii [6]) [µg/mL] | MIC (Escherichia coli [8]) [µg/mL] | fold change (FC) (Acinetobacter baumannii [9]) | MIC (Acinetobacter baumannii [10]) [µg/mL] | Ki [11] [µM] | Activity [12] | MIC (Staphylococcus aureus [14]) [µg/mL] | MIC (Staphylococcus aureus [15]) [µM] | MIC (Acinetobacter baumannii [18]) [µg/mL] | Ki [19] [µM] | FIC (Acinetobacter baumannii [20]) | MIC (Escherichia coli [21]) [µg/mL] | also measured
1 | O=C(Cc1ccccc1Cl)N1CCC(c2ccc3c(c2)OCO3)C1 (racemic) | 64 | > 200 | 46 | Active | 7.8 | 6.25 | 25 (≈ 72.7 µM) | 10 | > 200 | 0.9 | Active | 25 (≈ 72.7 µM) | 18.2 (≈ 6.26 µg/mL) | 0.78 | 3.9 | 0.28 |  | Selectivity ratio (Staphylococcus aureus [7]): >4; FIC (Acinetobacter baumannii [13]): 0.31; MIC (Acinetobacter baumannii [16]): 12.5 µg/mL; MIC (Acinetobacter baumannii [17]): 0.78 µg/mL
2 | COc1ccccc1C1CCN(C(=O)Cc2c(F)cccc2F)C1 (racemic) | 279 |  | 65 | Active | 3 | 50 |  |  | > 200 | 2.1 | Active | > 200 | 151 (≈ 50 µg/mL) | 0.19 | 1.5 | 0.38 | > 200 | 
3 | COc1ccccc1C1CCN(C(=O)/C=C/c2ccc(NC(C)=O)nc2)C1 (racemic) | 219 |  | 138 | Active | 0.42 | 25 | 0.75 (≈ 2.05 µM) | 10 | > 200 | 1.3 | Active |  | 34.2 (≈ 12.5 µg/mL) | 0.39 | 0.2 |  |  | Selectivity ratio (Staphylococcus aureus [7]): 4; Selectivity ratio [22]: 8.8; Selectivity ratio [23]: > 10; MIC (Acinetobacter baumannii [24]): 50 µg/mL; MIC (Acinetobacter baumannii [25]): 15 µg/mL; FIC (Acinetobacter baumannii [26]): 0.37; FIC (Acinetobacter baumannii [13]): 0.31; MIC (Acinetobacter baumannii [16]): 12.5 µg/mL; MIC (Acinetobacter baumannii [17]): 0.78 µg/mL; Selectivity ratio [27]: 4.4
4 | CC(=O)Nc1ccc(CC(=O)N2CCC(c3ccccc3)C2)cc1 (racemic) |  | > 200 |  | Active | > 100 |  | > 200 |  | > 200 | > 37.1 | Active | > 200 |  |  | > 50 |  |  | IC50 [28]: > 100 µM
5 | O=C(Cc1ccccc1Cl)N1CCC(c2ccccn2)C1 (racemic) |  | 200 (≈ 665 µM) |  | Active | 30.7 | 50 |  | 10 | > 200 | 6.8 | Active | 200 (≈ 665 µM) | 166 (≈ 50 µg/mL) | 0.39 | 15.4 | 0.5 | > 200 | MIC (Staphylococcus aureus [29]): 100 µg/mL (≈ 332 µM)
6 | O=C(Cc1cccc(F)c1F)N1CCC(c2ccccc2)C1 (racemic) | 125 | 200 (≈ 664 µM) | 68 | Active | 9.3 | 25 |  |  | > 200 | 2.7 | Active | 100 (≈ 332 µM) | 166 (≈ 50 µg/mL) | 0.19 | 4.7 | 0.25 | > 200 | MIC (Staphylococcus aureus [29]): 50 µg/mL (≈ 166 µM)
7 | Cc1c(CN(C)C(=O)/C=C/c2cnc3c(c2)CCC(=O)N3)oc2ccccc12 [AFN-1252] |  |  |  |  |  |  |  |  |  |  |  |  |  |  |  |  |  | fraction unbound [30]: 0.05; fraction unbound [31]: 0.05; fraction unbound [32]: 0.05; fraction unbound [33]: 0.05
